ChEMBL document CHEMBL1132203, “Synthesis and biological properties of novel pyridinioalkanoyl thiolesters (PATE) as anti-HIV-1 agents that target the viral nucleocapsid protein zinc fingers” (J Med Chem, 1999)

Tests used:
[1] = test system: Human immunodeficiency virus 1; test: Effective antiviral concentration against HIV-1 infected CEM-SS cells; assay type: functional, organism-based; settings: Human immunodeficiency virus 1, CEM-SS
In short: (§1)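 CEM-SS cells infected with HIV-1 RF at MOI 0.01, scored by XTT dye-reduction cytoprotection. EC50 is the concentration giving 50% protection of infected cells. IC50 is the concentration causing 50% cytotoxicity (growth inhibition). High test concentration 316 μM.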

[2] = test system: Human immunodeficiency virus 1; test: Antiviral activity against HIV-1 infected CEM-SS cells was determined in XTT cytoprotection assay; assay type: functional, organism-based; settings: Human immunodeficiency virus 1, CEM-SS; in short: as §1
[3] = test system: Human immunodeficiency virus 1; test: Nucleocapsid p7 protein (NCp7) zinc finger domain reactivity was measured by Trp37 fluorescence assay expressed as the average decrease in relative fluorescence units over 30 min; assay type: functional
In short: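 Recombinant HIV-1 NCp7 (pET3A construct expressed in E. coli BL21); intrinsic fluorescence of Trp37 in the C-terminal zinc finger monitored over 30 min after compound addition. Value is the mean fall in relative fluorescence units per minute across 30 min, taken as a readout of Zn ejection. Dithiane or DIBA-1 served as reference. Where glutathione pretreatment was used, 2 mM compound was held 2 h at 37 °C with 2–8 M excess reduced glutathione, then diluted 40-fold to 50 μM final compound.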

Row | Structure (SMILES) | EC50 [1] [µM] | IC50 [2] [µM] | Activity [3] [RFU min-1]
1 | COc1cnc(NS(=O)(=O)c2ccc(-n3sc4ccccc4c3=O)cc2)nc1 | 17.8 | 57.6 | 
2 | Cc1nnc(NS(=O)(=O)c2ccc(-n3sc4ccccc4c3=O)cc2)s1 | 7.8 | 17.3 | 
3 | O=C(CCCCBr)Sc1ccccc1C(=O)Nc1ccc(S(=O)(=O)c2ccc(NS(=O)(=O)Cc3ccccc3[N+](=O)[O-])cc2)cc1 |  | > 316 | 1.9
4 | Cc1noc(NS(=O)(=O)c2ccc(-n3sc4ccccc4c3=O)cc2)c1C | 12.8 | 39 | 
5 | CC(=O)NS(=O)(=O)c1ccc(-n2sc3ccccc3c2=O)cc1 | 12.6 | 34 | 
6 | CC(=O)NS(=O)(=O)c1ccc(NC(=O)c2ccccc2NC(=O)CCCC[n+]2ccccc2)cc1.[Br-] |  | > 316 | 2.6
7 | O=C(NS(=O)(=O)c1ccc(-n2sc3ccccc3c2=O)cc1)c1ccccc1 | 9.3 | 49.5 | 
8 | O=c1c2ccccc2sn1-c1ccc(S(=O)(=O)Nc2ccc(Cl)nn2)cc1 | 7.1 | 19.2 | 
9 | COc1cc(NS(=O)(=O)c2ccc(-n3sc4ccccc4c3=O)cc2)nc(OC)n1 | 7.6 | 56.6 | 
10 | NS(=O)(=O)c1ccc(CNC(=O)c2ccccc2SSc2ccccc2C(=O)NCc2ccc(S(N)(=O)=O)cc2)cc1 | 0.33 | 19.4 | 3.3
11 | O=c1c2ccccc2sn1-c1ccc(S(=O)(=O)c2ccc(NS(=O)(=O)Cc3ccccc3[N+](=O)[O-])cc2)cc1 | 3.2 | 59.5 | 2
12 | NS(=O)(=O)c1ccc(CNC(=O)c2ccccc2SC(=O)CCCC[n+]2ccccc2)cc1.[Br-] | 1.1 | 55 | 1.4
13 | O=c1c2ccccc2sn1-c1ccc(S(=O)(=O)Nc2cnc3ccccc3n2)cc1 | 9.2 | 54.7 | 
14 | CC(=O)NS(=O)(=O)c1ccc(NC(=O)c2ccccc2NC(=O)CCl)cc1 |  | 202 | 0.3
15 | CC(=O)NS(=O)(=O)c1ccc(NC(=O)c2ccccc2NC(=O)CCCl)cc1 |  | > 316 | 2
16 | O=C(Nc1ccc(S(=O)(=O)c2ccc(NC(=O)c3ccccc3SSc3ccccc3C(=O)Nc3ccc(S(=O)(=O)c4ccc(NC(=O)c5cccs5)cc4)cc3)cc2)cc1)c1cccs1 | 12.2 | 190 | 
17 | O=C(Nc1ccc(S(=O)(=O)c2ccc(NS(=O)(=O)Cc3ccccc3[N+](=O)[O-])cc2)cc1)c1ccccc1SSc1ccccc1C(=O)Nc1ccc(S(=O)(=O)c2ccc(NS(=O)(=O)Cc3ccccc3[N+](=O)[O-])cc2)cc1 | 12.3 | > 316 | 1.5

Row | Structure (SMILES) | EC50 [1] [µM] | IC50 [2] [µM] | Activity [3] [RFU min-1]
18 | CC(=O)Nc1ccc(S(=O)(=O)Nc2ccc(S(=O)(=O)c3ccc(NC(=O)c4ccccc4SSc4ccccc4C(=O)Nc4ccc(S(=O)(=O)c5ccc(NS(=O)(=O)c6ccc(NC(C)=O)cc6)cc5)cc4)cc3)cc2)cc1 | 1 | 12.7 | 5.9
19 | Cc1cc(NS(=O)(=O)c2ccc(-n3sc4ccccc4c3=O)cc2)nc(C)n1 | 6.5 | 39.7 | 
20 | NS(=O)(=O)c1ccc(NS(=O)(=O)c2ccc(-n3sc4ccccc4c3=O)cc2)cc1 | 6.2 | 18.1 | 
21 | CC(=O)Nc1ccc(S(=O)(=O)c2ccc(NC(=O)c3ccccc3SC(=O)CCCC[n+]3ccccc3)cc2)cc1.[Br-] | 4.6 | 288 | 1.7
22 | Cc1ccnc(NS(=O)(=O)c2ccc(-n3sc4ccccc4c3=O)cc2)n1 | 8.8 | 57.4 | 
23 | CC(=O)NS(=O)(=O)c1ccc(NC(=O)c2ccccc2SC(=O)CCCl)cc1 | 4.2 | 62 | 9.2
24 | NS(=O)(=O)c1ccc(CCNC(=O)c2ccccc2SSc2ccccc2C(=O)NCCc2ccc(S(N)(=O)=O)cc2)cc1 | 0.41 | 52.8 | 2.7
25 | O=c1c2ccccc2sn1-c1ccc(S(=O)(=O)Nc2ncccn2)cc1 | 6.5 | 50.8 | 
26 | Cc1cc(C)nc(NS(=O)(=O)c2ccc(-n3sc4ccccc4c3=O)cc2)n1 | 6.9 | 17.1 | 
27 | O=c1c2ccccc2sn1-c1ccc(S(=O)(=O)c2ccc([N+](=O)[O-])cc2)cc1 |  | > 316 | 4.1
28 | CC(=O)NS(=O)(=O)c1ccc(NC(=O)c2ccccc2SC(=O)c2ccccc2)cc1 | 2.6 | 45.7 | 2.2
29 | O=C(Nc1ccc(S(=O)(=O)c2ccc(NC(=O)c3ccccc3SSc3ccccc3C(=O)Nc3ccc(S(=O)(=O)c4ccc(NC(=O)c5cc([N+](=O)[O-])cc([N+](=O)[O-])c5)cc4)cc3)cc2)cc1)c1cc([N+](=O)[O-])cc([N+](=O)[O-])c1 | 240 | > 316 | 1.6
30 | NS(=O)(=O)c1ccc(-n2sc3ccccc3c2=O)cc1 |  | 16.2 | 
31 | Cc1cc(NS(=O)(=O)c2ccc(-n3sc4ccccc4c3=O)cc2)no1 | 8.7 | 54.6 | 
32 | CC(=O)NS(=O)(=O)c1ccc(NC(=O)c2ccccc2SC(C)=O)cc1 | 2.8 | 56.7 | 4.2
33 | COc1ccc(NS(=O)(=O)c2ccc(-n3sc4ccccc4c3=O)cc2)nn1 | 22.6 | 55.3 | 

Now from value to compound, other results behind:

Row | EC50 [1] [µM] | Structure (SMILES) | IC50 [2] [µM] | Activity [3] [RFU min-1]
34 | 1.9 | Cc1cc(NS(=O)(=O)c2ccc(NC(=O)c3ccccc3SSc3ccccc3C(=O)Nc3ccc(S(=O)(=O)Nc4cc(C)on4)cc3)cc2)no1 | 27.6 | 
35 | 1.6 | Cc1cc(C)nc(NS(=O)(=O)c2ccc(NC(=O)c3ccccc3SSc3ccccc3C(=O)Nc3ccc(S(=O)(=O)Nc4nc(C)cc(C)n4)cc3)cc2)n1 | 32.2 | 
36 | 1 | O=C(Nc1ccc(S(=O)(=O)Nc2nccs2)cc1)c1ccccc1SSc1ccccc1C(=O)Nc1ccc(S(=O)(=O)Nc2nccs2)cc1 | 18 | 
37 | 2.1 | COc1cc(NS(=O)(=O)c2ccc(NC(=O)c3ccccc3SSc3ccccc3C(=O)Nc3ccc(S(=O)(=O)Nc4cc(OC)nc(OC)n4)cc3)cc2)nc(OC)n1 | 52.5 | 
38 | 3.8 | O=C(NS(=O)(=O)c1ccc(NC(=O)c2ccccc2SSc2ccccc2C(=O)Nc2ccc(S(=O)(=O)NC(=O)c3ccccc3)cc2)cc1)c1ccccc1 | 54.1 | 
39 | 2.5 | Cc1noc(NS(=O)(=O)c2ccc(NC(=O)c3ccccc3SSc3ccccc3C(=O)Nc3ccc(S(=O)(=O)Nc4onc(C)c4C)cc3)cc2)c1C | 44.2 | 
40 | 1.1 | O=C(Nc1ccc(S(=O)(=O)Nc2ccccn2)cc1)c1ccccc1SSc1ccccc1C(=O)Nc1ccc(S(=O)(=O)Nc2ccccn2)cc1 | 17.8 | 
41 | 0.33 | O=C(Nc1ccc(S(=O)(=O)Nc2ccnn2-c2ccccc2)cc1)c1ccccc1SSc1ccccc1C(=O)Nc1ccc(S(=O)(=O)Nc2ccnn2-c2ccccc2)cc1 | 19.5 | 
42 | 2.9 | O=C(Nc1ccc(S(=O)(=O)Nc2ccc(Cl)nn2)cc1)c1ccccc1SSc1ccccc1C(=O)Nc1ccc(S(=O)(=O)Nc2ccc(Cl)nn2)cc1 | 18.3 | 
43 | 1.9 | Cc1cc(NS(=O)(=O)c2ccc(NC(=O)c3ccccc3SSc3ccccc3C(=O)Nc3ccc(S(=O)(=O)Nc4cc(C)nc(C)n4)cc3)cc2)nc(C)n1 | 18.2 | 
44 | 0.72 | O=C(Nc1ccc(S(=O)(=O)Nc2cnc3ccccc3n2)cc1)c1ccccc1SSc1ccccc1C(=O)Nc1ccc(S(=O)(=O)Nc2cnc3ccccc3n2)cc1 | 22.2 | 
45 | 4.2 | COc1ccc(NS(=O)(=O)c2ccc(NC(=O)c3ccccc3SSc3ccccc3C(=O)Nc3ccc(S(=O)(=O)Nc4ccc(OC)nn4)cc3)cc2)nn1 | 53.8 | 
46 | 2.3 | NS(=O)(=O)c1ccc(NS(=O)(=O)c2ccc(NC(=O)c3ccccc3SSc3ccccc3C(=O)Nc3ccc(S(=O)(=O)Nc4ccc(S(N)(=O)=O)cc4)cc3)cc2)cc1 | 43 | 
47 | 2 | O=C(Nc1ccc(S(=O)(=O)Nc2ncccn2)cc1)c1ccccc1SSc1ccccc1C(=O)Nc1ccc(S(=O)(=O)Nc2ncccn2)cc1 | 46.4 | 
48 | 1.6 | COc1cc(NS(=O)(=O)c2ccc(NC(=O)c3ccccc3SSc3ccccc3C(=O)Nc3ccc(S(=O)(=O)Nc4cc(OC)ncn4)cc3)cc2)ncn1 | 46.5 | 
49 | 4.2 | Cc1ccnc(NS(=O)(=O)c2ccc(NC(=O)c3ccccc3SSc3ccccc3C(=O)Nc3ccc(S(=O)(=O)Nc4nccc(C)n4)cc3)cc2)n1 | 56.7 | 
50 | 1.5 | CC(=O)NS(=O)(=O)c1ccc(NC(=O)c2ccccc2SSc2ccccc2C(=O)Nc2ccc(S(=O)(=O)NC(C)=O)cc2)cc1 | > 200 | 
51 | 2.4 | Cc1nc(NS(=O)(=O)c2ccc(NC(=O)c3ccccc3SSc3ccccc3C(=O)Nc3ccc(S(=O)(=O)Nc4nc(C)c(C)o4)cc3)cc2)oc1C | 46.4 | 
52 | 0.85 | NS(=O)(=O)c1ccc(NC(=O)c2ccccc2SSc2ccccc2C(=O)Nc2ccc(S(N)(=O)=O)cc2)cc1 | 217 | 
53 | 3.4 | Cc1nnc(NS(=O)(=O)c2ccc(NC(=O)c3ccccc3SSc3ccccc3C(=O)Nc3ccc(S(=O)(=O)Nc4nnc(C)s4)cc3)cc2)s1 | 18.6 | 
54 | 2.1 | COc1cnc(NS(=O)(=O)c2ccc(NC(=O)c3ccccc3SSc3ccccc3C(=O)Nc3ccc(S(=O)(=O)Nc4ncc(OC)cn4)cc3)cc2)nc1 | 55.5 | 
55 | 111 | N=C(N)NS(=O)(=O)c1ccc(NC(=O)c2ccccc2SSc2ccccc2C(=O)Nc2ccc(S(=O)(=O)N=C(N)N)cc2)cc1 | > 316 | 
